pIC50: −log10 of the molar value.
Key:
Candida albicans [1] = assay: Antifungal activity against Candida albicans in synthetic dextrose minimal medium after 48 hrs by ELISA based serial dilution method
Candida albicans [2] = assay: Antifungal activity against Candida albicans in yeast extract-peptone-glucose medium at 428 ug/ml after 48 hrs by disc diffusion assay in presence of rhodamine 6G
Candida albicans [3] = assay: Antifungal activity against Candida albicans in yeast extract-peptone-glucose medium at 428 ug/ml after 48 hrs by disc diffusion assay; type: functional; conditions: read-out: DIZ
In short: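 Solid-phase assay on YEPD agar spread with a set number of C. albicans cells. Compound solution and reference solvent spotted onto 0.5 cm discs. Plates incubated at 30 °C, and inhibition zone diameter measured against solvent control.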

Candida albicans [4] = assay: Antifungal activity against Candida albicans in yeast extract-peptone-glucose medium at 428 ug/ml after 48 hrs by disc diffusion assay in presence of 100 ug/ml of calcofluor white; type: functional
In short: (§1)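 Disc diffusion on YEPD agar containing a cell-wall-disrupting agent (SDS, Congo red or calcofluor white) and spread with a set number of C. albicans cells. Compound and reference solvent spotted on 0.5 cm discs. Incubated at 30 °C, then inhibition zone diameter measured against solvent.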

Candida albicans [5] = assay: Antifungal activity against Candida albicans in yeast extract-peptone-glucose medium at 428 ug/ml after 48 hrs by disc diffusion assay in presence of 0.01% of sodium dodecylsulphate; type: functional; conditions: read-out: DIZ
In short: as §1

Escherichia coli [6] = assay: Antibacterial activity against Escherichia coli harboring ampicillin-resistance gene encoding plasmid at 428 ug/ml after 24 hrs by disc diffusion assay; type: functional; conditions: read-out: DIZ
In short: (§2)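 Disc diffusion used an E. coli strain carrying a plasmid that encodes an ampicillin-resistance gene. Inhibition zone diameters were recorded and compared against the corresponding solvent controls.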

Candida albicans [7] = assay: Antifungal activity against Candida albicans in yeast extract-peptone-glucose medium at 428 ug/ml after 48 hrs by disc diffusion assay in presence of 150 ug/ml of congo red; type: functional
In short: as §1

Escherichia coli [8] = assay: Antibacterial activity against Escherichia coli harboring ampicillin-resistance gene encoding plasmid at 250 ug/ml after 24 hrs by disc diffusion assay; type: functional; conditions: read-out: DIZ
In short: as §2

Candida albicans [9] = assay: Antifungal activity against Candida albicans in yeast extract-peptone-glucose medium at 250 ug/ml after 48 hrs by disc diffusion assay in presence of 150 ug/ml of congo red; type: functional
In short: (§3)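 C. albicans cells at a set number were spread on YEPD agar, either plain or containing the cell-wall disruptant named in the line (SDS, Congo red or calcofluor white). Compound solution, or the reference solvent as control, was spotted onto 0.5 cm discs placed on the lawn. Plates were incubated at 30 °C and the inhibition zone diameter was measured.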

Candida albicans [10] = assay: Antifungal activity against Candida albicans in yeast extract-peptone-glucose medium at 250 ug/ml after 48 hrs by disc diffusion assay in presence of 100 ug/ml of calcofluor white; type: functional
In short: as §3

Candida albicans [11] = assay: Antifungal activity against Candida albicans in yeast extract-peptone-glucose medium at 250 ug/ml after 48 hrs by disc diffusion assay in presence of rhodamine 6G
Candida albicans [12] = assay: Antifungal activity against Candida albicans in yeast extract-peptone-glucose medium at 250 ug/ml after 48 hrs by disc diffusion assay in presence of 0.01% of sodium dodecylsulphate; type: functional; conditions: read-out: DIZ
In short: as §3

Candida albicans [13] = assay: Antifungal activity against Candida albicans in yeast extract-peptone-glucose medium at 250 ug/ml after 48 hrs by disc diffusion assay; type: functional; conditions: read-out: DIZ
In short: as §3

Candida albicans [14] = assay: Antifungal activity against Candida albicans in yeast extract-peptone-glucose medium at 375 ug/ml after 48 hrs by disc diffusion assay; type: functional; conditions: read-out: DIZ
In short: as §3

Candida albicans [15] = assay: Antifungal activity against Candida albicans in yeast extract-peptone-glucose medium at 375 ug/ml after 48 hrs by disc diffusion assay in presence of 100 ug/ml of calcofluor white; type: functional
In short: as §3

Candida albicans [16] = assay: Antifungal activity against Candida albicans in yeast extract-peptone-glucose medium at 375 ug/ml after 48 hrs by disc diffusion assay in presence of 0.01% of sodium dodecylsulphate; type: functional; conditions: read-out: DIZ
In short: as §3

Candida albicans [17] = assay: Antifungal activity against Candida albicans in yeast extract-peptone-glucose medium at 375 ug/ml after 48 hrs by disc diffusion assay in presence of rhodamine 6G
Candida albicans [18] = assay: Antifungal activity against Candida albicans in yeast extract-peptone-glucose medium at 375 ug/ml after 48 hrs by disc diffusion assay in presence of 150 ug/ml of congo red; type: functional
In short: as §3

Escherichia coli [19] = assay: Antibacterial activity against Escherichia coli harboring ampicillin-resistance gene encoding plasmid at 375 ug/ml after 24 hrs by disc diffusion assay; type: functional; conditions: read-out: DIZ
In short: as §2

Escherichia coli [20] = assay: Antibacterial activity against Escherichia coli harboring ampicillin-resistance gene encoding plasmid at 333 ug/ml after 24 hrs by disc diffusion assay; type: functional; conditions: read-out: DIZ
In short: as §2

Escherichia coli [21] = assay: Antibacterial activity against Escherichia coli harboring ampicillin-resistance gene encoding plasmid at 500 ug/ml after 24 hrs by disc diffusion assay; type: functional; conditions: read-out: DIZ
In short: as §2

Candida albicans [22] = assay: Antifungal activity against Candida albicans in yeast extract-peptone-glucose medium at 374 ug/ml after 48 hrs by disc diffusion assay in presence of rhodamine 6G
Candida albicans [23] = assay: Antifungal activity against Candida albicans in yeast extract-peptone-glucose medium at 374 ug/ml after 48 hrs by disc diffusion assay in presence of 0.01% of sodium dodecylsulphate; type: functional; conditions: read-out: DIZ
In short: as §1

Candida albicans [24] = assay: Antifungal activity against Candida albicans in yeast extract-peptone-glucose medium at 374 ug/ml after 48 hrs by disc diffusion assay in presence of 150 ug/ml of congo red; type: functional
In short: as §1

SMILES: O=C(C(=O)N1CCCC1)c1cn(CCCn2cc(C(=O)C(=O)N3CCCC3)c3ccccc32)c2ccccc12
- pIC50 (Candida albicans [1]): 3.33
- diameter of the inhibition zone (DIZ) (Candida albicans [2]): 6.5 mm
- zone of inhibition at 428 µg/mL (Candida albicans [3]): 7.5 mm
- diameter of the inhibition zone (DIZ) (Candida albicans [4]): 6.5 mm
- zone of inhibition at 428 µg/mL (Candida albicans [5]): 6.5 mm
- zone of inhibition at 428 µg/mL (Escherichia coli [6]): 8 mm
- diameter of the inhibition zone (DIZ) (Candida albicans [7]): 5.5 mm

SMILES: O=C(C(=O)N1CCOCC1)c1cn(Cc2ccc(Cn3cc(C(=O)C(=O)N4CCOCC4)c4ccccc43)cc2)c2ccccc12
- zone of inhibition at 250 µg/mL (Escherichia coli [8]): 10.5 mm
- diameter of the inhibition zone (DIZ) (Candida albicans [9]): 6 mm
- diameter of the inhibition zone (DIZ) (Candida albicans [10]): 6 mm
- diameter of the inhibition zone (DIZ) (Candida albicans [11]): 6 mm
- zone of inhibition at 250 µg/mL (Candida albicans [12]): 6.5 mm
- zone of inhibition at 250 µg/mL (Candida albicans [13]): 6.5 mm

SMILES: O=C(C(=O)N1CCOCC1)c1cn(CCCCCn2cc(C(=O)C(=O)N3CCOCC3)c3ccccc32)c2ccccc12
- pIC50 (Candida albicans [1]): 3.47
- zone of inhibition at 375 µg/mL (Candida albicans [14]): 7.5 mm
- diameter of the inhibition zone (DIZ) (Candida albicans [15]): 7.5 mm
- zone of inhibition at 375 µg/mL (Candida albicans [16]): 7 mm
- diameter of the inhibition zone (DIZ) (Candida albicans [17]): 8 mm
- diameter of the inhibition zone (DIZ) (Candida albicans [18]): 7 mm
- zone of inhibition at 375 µg/mL (Escherichia coli [19]): 8.5 mm

SMILES: O=C(C(=O)N1CCOCC1)c1cn(CCCCn2cc(C(=O)C(=O)N3CCOCC3)c3ccccc32)c2ccccc12
- diameter of the inhibition zone (DIZ) (Candida albicans [9]): 5 mm
- diameter of the inhibition zone (DIZ) (Candida albicans [10]): 7.5 mm
- diameter of the inhibition zone (DIZ) (Candida albicans [11]): 7.5 mm
- zone of inhibition at 250 µg/mL (Candida albicans [12]): 7 mm
- zone of inhibition at 333 µg/mL (Escherichia coli [20]): 10 mm
- zone of inhibition at 250 µg/mL (Candida albicans [13]): 6 mm

SMILES: O=C(C(=O)N1CCOCC1)c1cn(CCCn2cc(C(=O)C(=O)N3CCOCC3)c3ccccc32)c2ccccc12
- zone of inhibition at 375 µg/mL (Candida albicans [14]): 7 mm
- diameter of the inhibition zone (DIZ) (Candida albicans [15]): 6.5 mm
- zone of inhibition at 500 µg/mL (Escherichia coli [21]): 6 mm
- zone of inhibition at 375 µg/mL (Candida albicans [16]): 8.5 mm
- diameter of the inhibition zone (DIZ) (Candida albicans [17]): 7.5 mm
- diameter of the inhibition zone (DIZ) (Candida albicans [18]): 8 mm

SMILES: O=C(C(=O)N1CCCC1)c1cn(CCCCn2cc(C(=O)C(=O)N3CCCC3)c3ccccc32)c2ccccc12
- pIC50 (Candida albicans [1]): 4.11
- zone of inhibition at 375 µg/mL (Candida albicans [14]): 7.5 mm
- diameter of the inhibition zone (DIZ) (Candida albicans [15]): 7.5 mm
- zone of inhibition at 500 µg/mL (Escherichia coli [21]): 10.5 mm
- zone of inhibition at 375 µg/mL (Candida albicans [16]): 8 mm
- diameter of the inhibition zone (DIZ) (Candida albicans [17]): 7.5 mm
- diameter of the inhibition zone (DIZ) (Candida albicans [18]): 8 mm

SMILES: O=C(C(=O)N1CCCCC1)c1cn(CCCn2cc(C(=O)C(=O)N3CCCCC3)c3ccccc32)c2ccccc12
- zone of inhibition at 250 µg/mL (Escherichia coli [8]): 9.5 mm
- diameter of the inhibition zone (DIZ) (Candida albicans [22]): 6.5 mm
- zone of inhibition at 374 µg/mL (Candida albicans [23]): 7.5 mm
- diameter of the inhibition zone (DIZ) (Candida albicans [24]): 6.5 mm
